Experimental data taken from ChEMBL document CHEMBL4346701, “Synthesis and biological evaluation of tryptophan-derived rhodanine derivatives as PTP1B inhibitors and anti-bacterial agents” (Eur J Med Chem, 2019).
≈ marks a conversion by molar mass, not a printed value. Calls of active or inactive are those of the source. No cut-off for these calls is given here.

Columns and labels:
[1] = target: T1, Tyrosine-protein phosphatase non-receptor type 1 (Homo sapiens, UniProt P18031); assay: Inhibition of human recombinant GST-tagged PTP1B expressed in Escherichia coli BL21 (DE3) using pNPP as substrate measured for 2 mins by colorimetric analysis
T1 sequence (P18031 whole entry): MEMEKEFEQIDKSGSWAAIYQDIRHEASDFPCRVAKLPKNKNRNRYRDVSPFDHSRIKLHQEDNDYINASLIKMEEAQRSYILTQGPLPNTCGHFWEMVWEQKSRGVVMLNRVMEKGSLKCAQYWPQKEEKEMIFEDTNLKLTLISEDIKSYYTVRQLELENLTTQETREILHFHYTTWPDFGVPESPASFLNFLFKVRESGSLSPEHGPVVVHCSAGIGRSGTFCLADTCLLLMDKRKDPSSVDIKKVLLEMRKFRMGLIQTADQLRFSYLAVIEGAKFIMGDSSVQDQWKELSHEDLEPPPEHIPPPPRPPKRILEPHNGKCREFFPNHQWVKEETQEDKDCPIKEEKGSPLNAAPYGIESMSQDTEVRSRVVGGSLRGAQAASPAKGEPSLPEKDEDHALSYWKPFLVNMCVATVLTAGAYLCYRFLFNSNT

[2] = target: T2, Receptor-type tyrosine-protein phosphatase F (Homo sapiens, UniProt P10586); assay: Inhibition of human recombinant GST-tagged LAR (catalytic domain 1275 to 1613 residues) expressed in Escherichia coli BL21 (DE3) using pNPP as substrate at 20 ug/ml measured for 2 mins by colorimetric analysis
Summary of the method: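 Single-concentration screen at 20 µg/mL in the pNPP phosphatase assay.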

[3] = test system: Staphylococcus aureus; assay: Antibacterial activity against Staphylococcus aureus RN4220 assessed as reduction in bacterial cell growth incubated for 24 hrs by ELISA; type: functional; conditions: RN4220, 24 h
Summary of the method: (§1)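 MICs determined by serial dilution in 96-well microtiter plates. The strain panel included Gram-positive S. aureus strains and multidrug-resistant clinical isolates. Gatifloxacin, moxifloxacin, norfloxacin and oxacillin served as antibacterial positive controls.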

[4] = test system: Streptococcus mutans; assay: Antibacterial activity against Streptococcus mutans KCTC3289 assessed as reduction in bacterial cell growth incubated for 24 hrs by ELISA; type: functional; conditions: KCTC3289, 24 h
Summary of the method: (§2)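 MIC determined by serial dilution in 96-well microtiter plates. Strains used were E. coli 1924 and P. aeruginosa 2742 (Gram-negative), S. mutans 3289 (Gram-positive) and the fungus C. albicans 7535. Gatifloxacin, moxifloxacin, norfloxacin and oxacillin served as antibacterial reference agents, and fluconazole as the antifungal reference.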

[5] = test system: Pseudomonas aeruginosa; assay: Antibacterial activity against Pseudomonas aeruginosa 2742 assessed as reduction in bacterial cell growth incubated for 24 hrs by ELISA; type: functional; conditions: Pseudomonas aeruginosa, 2742, 24 h; summary of the method: as §2
[6] = test system: Staphylococcus aureus; assay: Antibacterial activity against Methicillin-resistant Staphylococcus aureus CCARM 3506 assessed as reduction in bacterial cell growth incubated for 24 hrs by ELISA; type: functional; conditions: CCARM 3506, 24 h; summary of the method: as §1
[7] = test system: Staphylococcus aureus; assay: Antibacterial activity against Quinolone-resistant Staphylococcus aureus CCARM 3505 assessed as reduction in bacterial cell growth incubated for 24 hrs by ELISA; type: functional; conditions: CCARM 3505, 24 h; summary of the method: as §1
[8] = test system: Staphylococcus aureus; assay: Antibacterial activity against Quinolone-resistant Staphylococcus aureus CCARM 3519 assessed as reduction in bacterial cell growth incubated for 24 hrs by ELISA; type: functional; conditions: CCARM 3519, 24 h; summary of the method: as §1
[9] = test system: Staphylococcus aureus; assay: Potency index, ratio of MIC of gatifloxacin to MIC of compound for antibacterial activity against Staphylococcus aureus KCTC503 assessed as reduction in bacterial cell growth incubated for 24 hrs by ELISA; type: functional
[10] = target: T3, Tyrosine-protein phosphatase non-receptor type 1 (Homo sapiens) (UniProt P18031); assay: Potency index, ratio of IC50 of oleanolic acid to IC50 of compound inhibition of human recombinant GST-tagged PTP1B expressed in Escherichia coli BL21 (DE3) using pNPP as substrate measured for 2 mins by colorimetric analysis
T3 sequence (whole entry): T1 sequence (P18031 whole entry)

[11] = target: T2, Receptor-type tyrosine-protein phosphatase F; assay: Inhibition of human recombinant GST-tagged LAR (catalytic domain 1275 to 1613 residues) expressed in Escherichia coli BL21 (DE3) using pNPP as substrate measured for 2 mins by colorimetric analysis
[12] = target: T3, Tyrosine-protein phosphatase non-receptor type 1 (Homo sapiens); assay: Inhibition of human recombinant GST-tagged PTP1B expressed in Escherichia coli BL21 (DE3) using pNPP as substrate incubated for 4 to 16 mins and measured for 2 mins by colorimetric analysis; conditions: TDE = time-dependent effect
Summary of the method: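 pNPP used as the phosphatase substrate, with the enzyme assay following earlier published work. IC50 obtained by regression analysis and reported as mean ± SD of three replications.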

[13] = target: T3, Tyrosine-protein phosphatase non-receptor type 1 (Homo sapiens); assay: Competitive inhibition of human recombinant GST-tagged PTP1B expressed in Escherichia coli BL21 (DE3) using pNPP as substrate assessed as increase in Km value measured for 2 mins by colorimetric analysis
[14] = target: T3, Tyrosine-protein phosphatase non-receptor type 1 (Homo sapiens); assay: Competitive inhibition of human recombinant GST-tagged PTP1B expressed in Escherichia coli BL21 (DE3) using pNPP as substrate assessed as unchanged Vmax value measured for 2 mins by colorimetric analysis
[15] = target: T1, Tyrosine-protein phosphatase non-receptor type 1; assay: Competitive inhibition of human recombinant GST-tagged PTP1B expressed in Escherichia coli BL21 (DE3) using pNPP as substrate assessed as inhibitor constant measured for 2 mins by colorimetric analysis

T2 sequence (P10586 whole entry, the tested form may be a part): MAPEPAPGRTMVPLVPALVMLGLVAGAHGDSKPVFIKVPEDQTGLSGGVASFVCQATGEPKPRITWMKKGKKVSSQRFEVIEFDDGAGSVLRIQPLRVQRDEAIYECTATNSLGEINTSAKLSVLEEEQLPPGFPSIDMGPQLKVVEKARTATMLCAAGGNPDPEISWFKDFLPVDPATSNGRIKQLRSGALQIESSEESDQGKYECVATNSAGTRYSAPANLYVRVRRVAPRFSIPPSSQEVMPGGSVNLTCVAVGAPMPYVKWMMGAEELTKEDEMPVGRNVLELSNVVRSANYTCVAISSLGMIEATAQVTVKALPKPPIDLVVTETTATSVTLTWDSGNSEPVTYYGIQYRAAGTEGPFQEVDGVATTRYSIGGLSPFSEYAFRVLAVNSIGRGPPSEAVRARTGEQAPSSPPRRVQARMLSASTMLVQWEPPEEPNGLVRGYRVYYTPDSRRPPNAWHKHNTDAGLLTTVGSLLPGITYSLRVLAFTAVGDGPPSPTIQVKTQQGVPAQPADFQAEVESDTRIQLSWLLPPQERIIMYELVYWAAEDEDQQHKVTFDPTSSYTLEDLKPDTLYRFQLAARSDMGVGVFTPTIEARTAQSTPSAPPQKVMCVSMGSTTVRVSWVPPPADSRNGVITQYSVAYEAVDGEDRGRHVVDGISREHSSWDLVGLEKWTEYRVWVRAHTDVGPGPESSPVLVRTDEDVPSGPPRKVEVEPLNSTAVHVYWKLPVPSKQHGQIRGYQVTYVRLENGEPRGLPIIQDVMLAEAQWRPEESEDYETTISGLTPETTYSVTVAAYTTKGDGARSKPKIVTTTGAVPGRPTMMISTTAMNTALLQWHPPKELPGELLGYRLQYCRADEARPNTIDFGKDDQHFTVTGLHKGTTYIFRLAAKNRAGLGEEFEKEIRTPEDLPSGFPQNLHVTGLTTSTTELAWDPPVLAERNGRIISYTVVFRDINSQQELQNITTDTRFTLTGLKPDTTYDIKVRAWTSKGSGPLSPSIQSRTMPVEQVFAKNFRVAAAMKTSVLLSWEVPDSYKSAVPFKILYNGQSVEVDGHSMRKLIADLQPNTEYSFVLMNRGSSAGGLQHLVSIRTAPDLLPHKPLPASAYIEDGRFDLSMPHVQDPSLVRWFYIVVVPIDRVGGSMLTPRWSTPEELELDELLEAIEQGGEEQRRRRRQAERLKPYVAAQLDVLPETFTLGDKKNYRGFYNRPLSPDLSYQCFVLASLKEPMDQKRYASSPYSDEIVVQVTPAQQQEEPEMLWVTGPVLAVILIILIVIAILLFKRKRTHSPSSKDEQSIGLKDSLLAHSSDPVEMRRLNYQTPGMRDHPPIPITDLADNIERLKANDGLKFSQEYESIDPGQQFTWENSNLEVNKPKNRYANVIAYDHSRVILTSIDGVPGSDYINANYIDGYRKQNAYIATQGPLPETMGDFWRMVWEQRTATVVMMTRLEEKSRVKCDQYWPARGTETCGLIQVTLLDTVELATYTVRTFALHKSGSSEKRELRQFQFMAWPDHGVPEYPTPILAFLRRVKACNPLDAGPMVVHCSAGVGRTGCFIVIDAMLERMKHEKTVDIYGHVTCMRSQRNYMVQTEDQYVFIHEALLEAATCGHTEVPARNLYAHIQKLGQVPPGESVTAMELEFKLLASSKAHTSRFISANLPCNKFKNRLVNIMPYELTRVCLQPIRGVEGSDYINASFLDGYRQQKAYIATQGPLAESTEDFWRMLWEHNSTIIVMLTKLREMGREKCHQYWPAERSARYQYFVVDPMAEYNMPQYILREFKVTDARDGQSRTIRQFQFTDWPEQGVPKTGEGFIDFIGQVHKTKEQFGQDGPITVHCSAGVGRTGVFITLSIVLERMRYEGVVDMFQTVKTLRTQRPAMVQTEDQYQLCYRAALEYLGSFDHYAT

Compound	IC50 [1] [nM]	inhibition [2]	MIC [3] [µg/mL]	MIC [4] [µg/mL]	MIC [5] [µg/mL]	MIC [6] [µg/mL]	MIC [7] [µg/mL]	MIC [8] [µg/mL]	Ratio [9]	Ratio IC50 [10]	IC50 [11] [nM]	inhibition [12]	inhibition [13]	inhibition [14]	Ki [15] [nM]
O=C(O)C(Cc1c[nH]c2ccccc12)N1C(=O)/C(=C/c2ccc3cc(OCc4ccc(Cl)cc4Cl)ccc3c2)SC1=S (stereo not given)	540	inactive	2 (≈ 3.16 µM)	4 (≈ 6.31 µM)	> 64	8 (≈ 12.6 µM)	4 (≈ 6.31 µM)	8 (≈ 12.6 µM)	–	–	–	–	–	–	–
Cc1ccc(COc2ccc3cc(/C=C4\SC(=S)N(C(Cc5c[nH]c6ccccc56)C(=O)O)C4=O)ccc3c2)cc1 (stereo not given)	640	inactive	2 (≈ 3.46 µM)	2 (≈ 3.46 µM)	> 64	8 (≈ 13.8 µM)	2 (≈ 3.46 µM)	2 (≈ 3.46 µM)	2	–	–	–	–	–	–
O=C(O)C(Cc1c[nH]c2ccccc12)N1C(=O)/C(=C/c2ccc3cc(OCc4ccc(Br)cc4)ccc3c2)SC1=S (stereo not given)	360	–	2 (≈ 3.11 µM)	8 (≈ 12.4 µM)	> 64	4 (≈ 6.22 µM)	4 (≈ 6.22 µM)	4 (≈ 6.22 µM)	–	8	29100	Tde	Active	Active	70
